Data from ChEMBL document CHEMBL1148785, “Second generation tetrahydroquinoline-based protein farnesyltransferase inhibitors as antimalarials” (J Med Chem, 2007).

Key:
Plasmodium falciparum [1] = test: Inhibition of Plasmodium falciparum protein farnesyltransferase at 5 nM by scintillation proximity assay
Plasmodium falciparum [2] = test: Inhibition of Plasmodium falciparum protein farnesyltransferase at 50 nM by scintillation proximity assay
Plasmodium falciparum [3] = test: Antimalarial activity against Plasmodium falciparum 3D7; format: functional; details: read-out: ED50 (the source's name)
Summary of the method: (§1)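 Asynchronous culture in type A+ erythrocytes at 0.5% parasitemia and 0.5% hematocrit, grown in RPMI-1640 with 20% heat-inactivated human A+ plasma. Compound was serially diluted from a top final 5 µM, with DMSO vehicle as 100% growth. Plates ran 48 h at 37 °C under 5% CO2/5% O2/90% N2, then [3H]-hypoxanthine (0.3 µCi) for 24 h. Filter-harvested counts were corrected for the uninfected-RBC background. ED50 by linear regression; duplicates averaged.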

Plasmodium falciparum [4] = test: Inhibition of Plasmodium falciparum protein farnesyltransferase at 0.5 nM by scintillation proximity assay
Plasmodium falciparum [5] = test: Antimalarial activity against Plasmodium falciparum K1; format: functional; details: read-out: ED50 (the source's name); summary of the method: as §1
[6] = Inhibition of Plasmodium falciparum protein farnesyltransferase by scintillation proximity assay

Compound | inhibition (Plasmodium falciparum [1]) [%] | inhibition (Plasmodium falciparum [2]) [%] | EC50 (Plasmodium falciparum [3]; Plasmodium falciparum, 3D7) [nM] | inhibition (Plasmodium falciparum [4]) [%] | EC50 (Plasmodium falciparum [5]; Plasmodium falciparum, K1) [nM] | EC50 (Plasmodium falciparum [3]) [nM] | EC50 (Plasmodium falciparum [5]) [nM] | IC50 [6] [nM]
Cn1cncc1CN1CC(N(CC2CCN(C(=O)OCC(F)(F)F)CC2)S(=O)(=O)c2ccccn2)Cc2cc(C#N)ccc21 (stereo unspecified) | 47 | 91 | 65 | 91 | 75 | – | – | –
Cn1cnc(CN2CC(N(CC(=O)NC(C)(C)C)S(=O)(=O)c3cn(C)cn3)Cc3cc(-c4ccccc4)ccc32)c1 (stereo unspecified) | 73 | 97 | 381 | 23 | 395 | – | – | –
Cc1noc(C)c1CN(C1Cc2cc(C#N)ccc2N(Cc2cncn2C)C1)S(=O)(=O)c1ccccn1 (stereo unspecified) | 93 | 96 | 144 | 17 | 965 | – | – | –
COC(=O)N1CCC(CN(C2Cc3cc(C#N)ccc3N(Cc3cncn3C)C2)S(=O)(=O)c2cnn(C)c2)CC1 (stereo unspecified) | 98 | 100 | 42 | 39 | 45 | – | – | –
Cn1cnc(S(=O)(=O)N(Cc2ccc3cccnc3c2)C2Cc3cc(C#N)ccc3N(Cc3cncn3C)C2)c1 (stereo unspecified) | 91 | 99 | 210 | 37 | 600 | – | – | –
Cc1c(S(=O)(=O)N(CC2CCN(C(=O)OC(C)(C)C)CC2)C2Cc3cc(C#N)ccc3N(Cc3cncn3C)C2)ncn1C (stereo unspecified) | 87 | 98 | 140 | 18 | 75 | – | – | –
COC(=O)c1cccc(CN(C2Cc3cc(C#N)ccc3N(Cc3cncn3C)C2)S(=O)(=O)c2ccccn2)n1 (stereo unspecified) | 94 | 96 | 600 | 66 | 900 | – | – | –
COC(=O)N1CCC(CN(C2Cc3cc(C#N)ccc3N(Cc3cncn3C)C2)S(=O)(=O)c2ccccn2)CC1 (stereo unspecified) [listing 1 of 2 here] | – | – | – | – | – | 16 | 15 | 0.58
Cn1cnc(S(=O)(=O)N(Cc2cc3nsnc3cc2Cl)C2Cc3cc(C#N)ccc3N(Cc3cncn3C)C2)c1 (stereo unspecified) | 58 | 90 | 3000 | 0 | 3750 | – | – | –
COC(=O)N1CCC(CN(C2Cc3cc(C#N)ccc3N(Cc3cncn3C)C2)S(=O)(=O)c2cc(C)cs2)CC1 (stereo unspecified) | 86 | 99 | 62 | 25 | 140 | – | – | –
Cn1cnc(S(=O)(=O)N(Cc2cccc3nsnc23)C2Cc3cc(C#N)ccc3N(Cc3cncn3C)C2)c1 (stereo unspecified) | 94 | 99 | 60 | 18 | 230 | – | – | –
Cn1cnc(S(=O)(=O)N(Cc2ccccc2C(F)(F)F)C2Cc3cc(C#N)ccc3N(Cc3cncn3C)C2)c1 (stereo unspecified) | 93 | 99 | 71 | 36 | 75 | – | – | –
Cn1cncc1CN1CC(N(Cc2ccc(S(C)(=O)=O)cc2)S(=O)(=O)c2ccc3c(c2)OCCCO3)Cc2cc(C#N)ccc21 (stereo unspecified) | 78 | 97 | 2100 | 10 | 3500 | – | – | –
C=C(Br)CN(C1Cc2cc(-c3ccccc3)ccc2N(Cc2cncn2C)C1)S(=O)(=O)c1cn(C)cn1 (stereo unspecified) | 89 | 97 | 380 | 21 | 360 | – | – | –
Cn1cncc1CN1CC(N(CCCCCC(N)=O)S(=O)(=O)c2ccccn2)Cc2cc(C#N)ccc21 (stereo unspecified) | 32 | 81 | 300 | 4 | 250 | – | – | –
Cn1cncc1CN1CC(N(CC(=O)O)S(=O)(=O)c2ccccn2)Cc2cc(C#N)ccc21 (stereo unspecified) | 33 | 81 | 2100 | 6 | 2600 | – | – | –
CCN(C1Cc2cc(-c3ccccc3)ccc2N(Cc2cncn2C)C1)S(=O)(=O)c1cn(C)cn1 (stereo unspecified) | 29 | 86 | 5000 | 10 | > 5000 | – | – | –
Cn1cnc(CN2CC(N(CCn3cccc3)S(=O)(=O)c3cn(C)cn3)Cc3cc(-c4ccccc4)ccc32)c1 (stereo unspecified) | 38 | 90 | 460 | 0 | 150 | – | – | –
COC(=O)N1CCC(CN(C2Cc3cc(C#N)ccc3N(Cc3cncn3C)C2)S(=O)(=O)c2ccccn2)CC1 (stereo unspecified) [listing 2 of 2 here] | – | – | – | – | – | 11 | 13 | 0.29
COC(=O)N1CCC(CN(C2Cc3cc(C#N)ccc3N(Cc3cncn3C)C2)S(=O)(=O)c2cn(C)cn2)CC1 (stereo unspecified) | 95 | 97 | 9 | 54 | 4.5 | – | – | –
Cn1cncc1CN1CC(N(Cc2ccc(S(C)(=O)=O)cc2)S(=O)(=O)c2ccccn2)Cc2cc(C#N)ccc21 (stereo unspecified) | 84 | 96 | 210 | 49 | 405 | – | – | –
Cn1cncc1CN1CC(N(CCCCON2C(=O)c3ccccc3C2=O)S(=O)(=O)c2ccccn2)Cc2cc(C#N)ccc21 (stereo unspecified) | 32 | 84 | 2150 | 0 | 1420 | – | – | –
